Compounds with a hit are over-represented: about 2.4% of the library has one in this group of screens.
MOR-DOR inv ag: mu-delta opioid heterodimer inverse agonism; cell-based MOR-DOR heterodimer luminescence; inhibition, % at 9.3 µM; AID 504357; P35372+P41143; actives 0.21% (n = 340,000); in the data active = inhibition above about 22%, passing the limit was not always enough
HTR5A ag ctr: counter-screen for OPRM1-OPRD1 agonists: human HTR5A agonism | P47898 | HTR5A agonist assay, luminescence, cell-based | activation, % at 9.3 µM | actives 0.61% (n = 340,000) | AID 504692; in the data active = activation mostly above about 9.5%, no sharp cut-off; inactive = mostly below about 7.6%
Target sequence (P47898 whole entry, looked up): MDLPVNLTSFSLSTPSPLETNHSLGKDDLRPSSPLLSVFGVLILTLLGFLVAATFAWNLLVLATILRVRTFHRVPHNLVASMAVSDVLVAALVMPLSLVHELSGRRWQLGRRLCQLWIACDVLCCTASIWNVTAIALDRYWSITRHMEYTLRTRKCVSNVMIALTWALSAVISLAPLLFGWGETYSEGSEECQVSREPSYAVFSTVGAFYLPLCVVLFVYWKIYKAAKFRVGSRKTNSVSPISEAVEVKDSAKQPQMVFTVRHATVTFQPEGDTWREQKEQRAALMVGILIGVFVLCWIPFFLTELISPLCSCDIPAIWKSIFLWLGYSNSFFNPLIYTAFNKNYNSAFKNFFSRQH
OPRM1-OPRD1 ag: OPRM1-OPRD1 heterodimerization agonism; cells, luminescence; P35372+P41143; activation, % at 9.3 µM; AID 504326; actives 0.3% (n = 340,000); in the data active = activation above about 18%
HTR5A inv ctr: inverse agonist of human HTR5A in OPRM1-OPRD1 counter-screen; P47898; HTR5A cell line, luminescence, inverse agonism; inhibition, % at 9.3 µM; actives 0.083% (n = 340,000); in the data active = inhibition mostly above about 23%, no sharp cut-off; inactive = mostly below about 18%
MC4R antagonist: blocks human MC4R cAMP signaling | inhibition, % at 6.5 µM | P32245 | actives 0.48% (n = 360,000) | MC4R-expressing cells, MTII-stimulated cAMP, LANCE TR-FRET | AID 540295;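 active = inhibition above its plate's cutoff, the mean of tested wells on that plate plus 3 SD, cut at about 29% in these data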
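material = U2OS cells stably expressing human melanocortin 4 receptor (MC4R) | also added = Melanotan II challenge | dosing = single nominal compound dose of 6.5 µM | detection = TR-FRET with Eu-cAMP and labeled anti-cAMP, 671 nm | replication = singlicate | timing = compound 30 min, challenge 1 h, detection 1 h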
MC4R barr agon: agonists of human melanocortin 4 receptor (MC4R) beta-arrestin | P32245 | actives 0.98% (n = 360,000) | AID 540308 | U2OS MC4R beta-arrestin complementation, luminescence; percent of melanotan II response, DMSO zero | activation, % at 8.9 µM;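 active = activation above a per-plate cutoff, the mean activation of sample wells on that plate plus 3 SD, cut at about 8% in these data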
U2OS cAMP counter: counter-screen for MC4R antagonists: nonselective cAMP signaling inhibitors; actives 26% (n = 1,600); inhibition, % at 6.5 µM; shares compounds with MC4R antagonist; AID 602193; parental U2OS, forskolin cAMP, LANCE TR-FRET;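 active = mean inhibition over triplicates above the low-control well mean plus 3 SD, set per campaign, cut at about 13% in these data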;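 also: signal is single emission at 671 nm which falls as cellular cAMP rises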
MC4R cAMP antag: human MC4R cAMP antagonism confirmation; shares compounds with MC4R antagonist; MC4R-expressing cells, MTII-stimulated cAMP, TR-FRET; inhibition, % at 6.5 µM; actives 27% (n = 1,600); AID 602195; in the data active = inhibition above about 29%
A number is an active result; i = inactive; nt = not tested or not shown; + = active, no number.

SMILES	MOR-DOR inv ag	HTR5A ag ctr	OPRM1-OPRD1 ag	HTR5A inv ctr	MC4R antagonist	MC4R barr agon	U2OS cAMP counter	MC4R cAMP antag
COc1ccc(-c2noc(CCC(=O)N3CCN(c4ccccc4F)CC3)n2)cc1	i	i	i	i	i	i	nt	nt
CC(C)OC(=O)c1ccc2nc3ccccc3nc2c1	i	i	i	i	i	i	nt	nt
CNC(=O)CC12CC3CC(CC(C3)C1)C2	i	i	i	i	i	i	nt	nt
CCCCOc1c(Br)cc(/C=C2\N=C(C)OC2=O)cc1OCC	i	i	i	i	33.3	i	i	i
Cc1cc(C)nc(NS(=O)(=O)c2ccc(NC(=O)CSc3nc(-c4ccccc4)c(C#N)c(=O)[nH]3)cc2)n1	i	i	i	i	36	i	17	i
O=S(=O)(Nc1cc(Sc2ncn[nH]2)c(O)c2ccccc12)c1ccccc1	nt	nt	nt	nt	53	i	i	i
CC(=O)c1sccc1NC(=O)c1ccccc1C(=O)O	i	i	i	i	72	i	29	61
CNCc1cc(Br)c(OCC(=O)Nc2ccccc2OC)c(OC)c1	i	i	i	i	i	i	nt	nt
Cc1cccc(C)c1OCc1nc2ccccc2c(=O)n1/N=C/c1c[nH]c2ccccc12	i	i	i	i	i	i	nt	nt
CCCN1/C(=C2/SC(=S)N(CC)C2=O)C=Cc2ccccc21	i	i	i	i	i	i	nt	nt
Cc1ccc(C)c(NC(=O)COC(=O)c2cccc3c2C(=O)c2ccccc2C3=O)c1	i	i	i	i	33.2	i	i	i
CCSc1nnc(NC(=O)c2ccccc2C)s1	i	i	i	i	i	i	nt	nt
CCOc1ccc(C2C(C(=O)c3ccc(C)o3)=C(O)C(=O)N2c2nc(C)c(C(=O)OC)s2)cc1 (stereo unspecified)	i	i	i	i	+	i	75	143
COc1ccc(-c2csc(NC(=O)c3ccc(N4C(=O)CCC4=O)cc3)n2)cc1	i	i	i	i	50.5	i	24.8	41.6
COC1C(O)C(O)C(O)C(O)C1O (stereo unspecified)	i	i	i	i	i	i	nt	nt
O=C(CNS(=O)(=O)c1ccccc1)N1CCCC1	i	i	i	i	i	i	nt	nt
S=c1[nH]nc(-c2ccc3ccccc3n2)n1-c1cc(Cl)cc(Cl)c1	i	i	i	i	32	i	i	i
COc1ccc(CC2(CO)CCN(Cc3cnn(C)c3C)CC2)cc1	i	i	i	i	29.7	i	i	i
Cc1cc(-c2nnc3n2N=C(c2ccccc2)CS3)n[nH]1	i	i	i	i	i	i	nt	nt
O=C1C(Cl)=C(NCCc2ccccc2)C(=O)c2ccccc21	i	i	i	i	42	i	i	i
O=C(CCNc1ccc(F)cc1)c1cc2ccccc2o1	i	i	i	i	i	i	nt	nt
Cc1cc(C(=O)OCC(=O)c2ccc(Br)s2)no1	i	i	i	i	37	i	i	i
O=C1[C@H]2[C@H](C=CC[C@H]2C(=O)N2CCN(c3ccccc3)CC2)CCN1Cc1ccccc1	i	i	i	i	i	i	nt	nt
CCOC(=O)C1CCCN(C(=O)c2cccc([N+](=O)[O-])c2C)C1 (stereo unspecified)	i	i	i	i	32	i	i	i
CC(C)C1C(c2ccccc2)NC(c2ccccc2)CC1(O)c1ccc(F)cc1 (stereo unspecified)	i	i	i	i	i	i	nt	nt
SMILES	MOR-DOR inv ag	HTR5A ag ctr	OPRM1-OPRD1 ag	HTR5A inv ctr	MC4R antagonist	MC4R barr agon	U2OS cAMP counter	MC4R cAMP antag
CC(C)C(=O)N1CCN(c2ccccc2NC(=O)c2ccc3c(c2)OCCO3)CC1	i	i	i	i	i	i	nt	nt
CS(=O)(=O)Cc1cccc(C(=O)NC2CCSc3ccccc32)c1 (stereo unspecified)	i	i	i	i	32.5	i	i	i
CCOC(=O)C1(CCC(=O)OCc2ccccc2)CCCCC1=O (stereo unspecified)	i	i	i	i	i	i	nt	nt
COc1ccccc1C(CC(=O)Nc1ccc(Cl)cc1)c1ccc(OC(C)C)cc1 (stereo unspecified)	i	i	i	i	i	i	nt	nt
CCCCN(C)C(=O)c1nc2ccccn2c1CN1CCN(C/C=C/c2ccccc2)CC1	i	i	i	i	35.0	i	i	i
CC[N+]1(C)CCC(O)(c2ccc(OC)cc2)C(C(=O)c2ccc(OC)cc2)C1 (stereo unspecified)	i	i	i	i	28.7	i	17.0	i
O=C(Nc1ccc(F)cc1)C1CCCN(S(=O)(=O)c2cccc3nonc23)C1 (stereo unspecified)	i	i	i	i	31.8	i	i	i
Cc1ccc(/C=C/C(=O)N2CCN(S(=O)(=O)c3ccc(C)c(C)c3)CC2)o1	i	i	i	i	38	i	i	i
CCC(C)(C)NC(=O)CN(CC1CCCO1)C(=O)CCC(=O)Nc1nccs1 (stereo unspecified)	i	i	i	i	35	i	i	i
COc1ccccc1/C=C/C(=O)NCCc1ccccn1	i	i	i	i	i	i	nt	nt
Cc1cc(NS(=O)(=O)c2ccc(NC(=O)c3oc4ccccc4c3C)cc2)no1	i	i	i	i	29	i	i	i
Cc1cc(-c2nnc(CCC(=O)NCc3ccc(OC(F)(F)F)cc3)o2)no1	i	i	i	i	i	i	nt	nt
C=C(C)CNC(=S)N/N=C/c1ccc([N+](=O)[O-])cc1	i	i	i	i	30.2	i	i	i
Cc1ccc2[nH]c(O)c(N=NC(=O)c3ccc(NS(=O)(=O)c4cccs4)cc3)c2c1	i	i	i	i	34	i	i	i
CCCCN(C)C(=O)c1nc2ccccn2c1CN1CCN(c2ncccn2)CC1	i	i	i	i	i	i	nt	nt
NC(=O)C1CCCN(CC(O)COCc2ccc(Cl)cc2)C1 (stereo unspecified)	i	i	i	i	i	i	nt	nt
COC(=O)CSc1nc2ccccc2nc1SCC(=O)OC	i	i	i	i	36	i	i	i
O=C(Cc1ccccc1)NN1C(=O)C2C3C=CC(C3)C2C1=O (stereo unspecified)	i	i	i	i	i	i	nt	nt

High-throughput results deposited in PubChem BioAssay by The Scripps Research Institute Molecular Screening Center.
